What was measured:
Type in all cases: functional
SF-268 = assay: Anticancer activity against human SF268 cells after 48 hrs; settings: SF-268, 48 h
How it was run: (§1)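 NCI 60-line panel protocol with a 48 h incubation. Per line: GI50 = concentration giving 50% decrease in net cell growth; TGI = total growth inhibition; LC50 = net 50% loss of initial cells. When the level was not reached or was exceeded, the value is given as greater or less than the highest or lowest concentration tested.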

SK-MEL-5 = assay: Anticancer activity against human SK-MEL-5 cells after 48 hrs; settings: SK-MEL-5, 48 h; how it was run: as §1
UACC-257 = assay: Anticancer activity against human UACC257 cells after 48 hrs; settings: UACC-257, 48 h
How it was run: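 NCI ~60 human tumour cell line panel with a 48 h incubation. GI50 is the concentration giving a 50% fall in net growth, TGI gives total growth inhibition, and LC50 gives a net 50% loss of initial cells. An effect not reached or exceeded is reported as greater or less than the highest or lowest concentration tested.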

| Structure (SMILES) | GI50 (SF-268) | LC50 (concentration killing 50% of initial cells) (SF-268) | TGI (SF-268) | GI50 (SK-MEL-5) | LC50 (SK-MEL-5) | TGI (SK-MEL-5) | GI50 (UACC-257) | LC50 (UACC-257) | TGI (UACC-257) |
| --- | --- | --- | --- | --- | --- | --- | --- | --- | --- |
| Cc1cc(O)c(C2=NN(c3ccc(S(N)(=O)=O)cc3)C(/C=C/c3ccccc3)C2)cc1Cl (centres undefined) | 5.63 µM | 46.7 µM | 19.5 µM | 4.23 µM | 40.5 µM | 16.4 µM | 14.5 µM | > 100 µM | 45.7 µM |
| Cc1cc(O)c(C2=NN(c3ccc(S(N)(=O)=O)cc3)C(c3ccccc3O)C2)cc1Cl (centres undefined) | 2.64 µM | 51.9 µM | 8.06 µM | 5.69 µM | 42.7 µM | 18.2 µM | 6.92 µM | 59 µM | 22.1 µM |
| Cc1cc(O)c(C2=NN(c3ccc(S(N)(=O)=O)cc3)C(c3ccccc3Cl)C2)cc1Cl (centres undefined) | 1.92 µM |  | 3.72 µM | 3.85 µM | 36 µM | 12.3 µM | 11.8 µM | > 100 µM | 79.6 µM |
| COc1ccc(C2CC(c3cc(Cl)c(C)cc3O)=NN2c2ccc(S(N)(=O)=O)cc2)cc1OC (centres undefined) | 4.74 µM | > 100 µM |  | 4.28 µM | 39.7 µM | 15.2 µM | 4.22 µM | > 100 µM | 19.7 µM |

Source: ChEMBL document CHEMBL1914430, “Synthesis of some new 1,3,5-trisubstituted pyrazolines bearing benzene sulfonamide as anticancer and anti-inflammatory agents” (Bioorg Med Chem Lett, 2011)
